In ChEMBL document CHEMBL1131019, “Minimal-size, constrained corticotropin-releasing factor agonists with i-(i+3) Glu-Lys and Lys-Glu bridges” (1998):
Where “and” joins values, the source holds several entries; their conditions need not be identical. Equal values may be shown once.

What was measured:
Format in all cases: functional, Pituitary gland cell
Rattus norvegicus [1] = organism: Rattus norvegicus; test: In vitro for agonist activity by measuring release of ACTH by rat pituitary cells in culture relative to human Corticotropin-Releasing factor (CRF)
How it was run: (§1)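 Male Sprague–Dawley rat anterior pituitary cells, collagenase-dissociated, plated at 0.16 × 10⁶ cells/well in 2% FBS medium. After 3 days, washed into 0.1% BSA medium, preincubated 1 h, washed again, then exposed to peptide for 3 h. Medium ACTH measured by radioimmunoassay.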

Rattus norvegicus [2] = organism: Rattus norvegicus; test: Percent in vito intrinsic activity (IA) was evaluated in pituitary cell culture assay
How it was run: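 ACTH release assay in cultured rat anterior pituitary cells from male Sprague–Dawley rats: 3-day culture, 1 h preincubation in 0.1% BSA medium, 3 h peptide exposure, ACTH in medium by radioimmunoassay. Intrinsic activity = ACTH released at maximal analogue dose divided by ACTH released at maximal CRF dose, ×100.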

Rattus norvegicus [3] = organism: Rattus norvegicus; test: Agonist activity by measuring release of ACTH by rat pituitary cells in culture relative to ovine Corticotropin-Releasing factor (CRF); how it was run: as §1

| SMILES | Potency (Rattus norvegicus [1]) | IA (Rattus norvegicus [2]) | Potency (Rattus norvegicus [3]) |
| --- | --- | --- | --- |
| CCCC[C@H](NC(=O)[C@H](CCC(=O)O)NC(=O)[C@H](CC(C)C)NC(=O)[C@H](CCCC)NC(=O)[C@H](CCC(=O)O)NC(=O)[C@H](CCCN=C(N)N)NC(=O)[C@H](CC(C)C)NC(=O)[C@H](CC(C)C)NC(=O)[C@H](Cc1c[nH]cn1)NC(=O)[C@@H](Cc1ccccc1)NC(=O)[C@@H](NC(=O)[C@H](CC(C)C)NC(=O)[C@H](CC(=O)O)NC(=O)[C@H](CC(C)C)NC(C)=O)[C@@H](C)O)C(=O)N[C@@H](C)C(=O)N[C@@H](CCCCN)C(=O)N[C@@H](C)C(=O)N[C@@H](CCC(=O)O)C(=O)N[C@@H](CCC(N)=O)C(=O)N[C@@H](CCC(=O)O)C(=O)N[C@@H](C)C(=O)N[C@@H](CCC(=O)O)C(=O)N1C(=O)[C@H](C)NC(=O)[C@H](C)NC(=O)[C@@H](N)CCC(=O)NCCCC[C@H]1C(=O)N[C@@H](CC(N)=O)C(=O)N[C@@H](CCCN=C(N)N)C(=O)N[C@@H](CC(C)C)C(=O)N[C@@H](CC(C)C)C(=O)N[C@@H](CC(C)C)C(=O)N[C@@H](CCC(=O)O)C(=O)N[C@@H](CCC(=O)O)C(=O)N[C@@H](C)C(N)=O | 0.073 | 93% |  |
| CCCC[C@H](NC(=O)[C@H](CCC(=O)O)NC(=O)[C@H](CC(C)C)NC(=O)[C@@H](NC(=O)[C@H](CCC(=O)O)NC(=O)[C@H](CCCN=C(N)N)NC(=O)[C@H](CC(C)C)NC(=O)[C@@H]1CCCCNC(=O)CC[C@H](NC(=O)[C@H](CC(C)C)NC(=O)[C@H](CC(=O)O)NC(=O)[C@H](CC(C)C)NC(=O)[C@H](CO)NC(=O)[C@@H](NC(=O)[C@@H]2CCCN2C(=O)[C@@H]2CCCN2C(C)=O)[C@@H](C)CC)C(=O)N[C@H](Cc2ccccc2)C(=O)N[C@@H](Cc2c[nH]cn2)C(=O)N1)C(C)C)C(=O)N[C@@H](C)C(=O)N[C@@H](CCCN=C(N)N)C(=O)N[C@@H](C)C(=O)N[C@@H](CCC(=O)O)C(=O)N[C@@H](CCC(N)=O)C(=O)N[C@@H](CC(C)C)C(=O)N[C@@H](C)C(=O)N[C@@H](CCC(N)=O)C(=O)N[C@@H](CCC(N)=O)C(=O)N[C@@H](C)C(=O)N[C@@H](Cc1c[nH]cn1)C(=O)N[C@@H](CO)C(=O)N[C@@H](CC(N)=O)C(=O)N[C@@H](CCCN=C(N)N)C(=O)N[C@@H](CCCCN)C(=O)N[C@@H](CC(C)C)C(=O)N[C@@H](CCCC)C(=O)N[C@@H](CCC(=O)O)C(=O)N[C@H](C(=O)N[C@H](C(N)=O)[C@@H](C)CC)[C@@H](C)CC |  |  | 1.4 |
| CCCC[C@H](NC(=O)[C@H](CCC(=O)O)NC(=O)[C@H](CC(C)C)NC(=O)[C@@H](NC(=O)[C@H](CCC(=O)O)NC(=O)[C@H](CCCN=C(N)N)NC(=O)[C@H](CC(C)C)NC(=O)[C@@H]1CCC(=O)NCCCC[C@H](NC(=O)[C@H](CC(C)C)NC(=O)[C@H](CC(=O)O)NC(=O)[C@H](CC(C)C)NC(=O)[C@H](CO)NC(=O)[C@@H](NC(=O)[C@@H]2CCCN2C(=O)[C@@H]2CCCN2C(C)=O)[C@@H](C)CC)C(=O)N[C@H](Cc2ccccc2)C(=O)N[C@@H](Cc2c[nH]cn2)C(=O)N1)C(C)C)C(=O)N[C@@H](C)C(=O)N[C@@H](CCCN=C(N)N)C(=O)N[C@@H](C)C(=O)N[C@@H](CCC(=O)O)C(=O)N[C@@H](CCC(N)=O)C(=O)N[C@@H](CC(C)C)C(=O)N[C@@H](C)C(=O)N[C@@H](CCC(N)=O)C(=O)N[C@@H](CCC(N)=O)C(=O)N[C@@H](C)C(=O)N[C@@H](Cc1c[nH]cn1)C(=O)N[C@@H](CO)C(=O)N[C@@H](CC(N)=O)C(=O)N[C@@H](CCCN=C(N)N)C(=O)N[C@@H](CCCCN)C(=O)N[C@@H](CC(C)C)C(=O)N[C@@H](CCCC)C(=O)N[C@@H](CCC(=O)O)C(=O)N[C@H](C(=O)N[C@H](C(N)=O)[C@@H](C)CC)[C@@H](C)CC |  |  | 0.0004 |
| CCCC[C@H](NC(=O)[C@H](CCCN=C(N)N)NC(=O)[C@H](CC(C)C)NC(=O)[C@H](CC(C)C)NC(=O)[C@H](CCC(=O)O)NC(=O)[C@H](CC(C)C)NC(=O)[C@H](CC(C)C)NC(=O)[C@H](CC(C)C)NC(=O)[C@H](CC(=O)O)NC(=O)[C@@H](NC(=O)[C@H](CO)NC(=O)[C@@H](NC(=O)[C@@H]1CCCN1C(=O)[C@@H]1CCCN1C(=O)CNC(=O)[C@H](CCC(=O)O)NC(=O)[C@@H]1CCCN1)[C@@H](C)CC)[C@@H](C)CC)C(=O)N[C@@H](CCCC)C(=O)N[C@H](C(=O)N[C@@H](CCC(=O)O)C(=O)N[C@H](C(=O)N[C@@H](CCC(=O)O)C(=O)N[C@@H](CCCCN)C(=O)N[C@@H](CCC(N)=O)C(=O)N[C@@H](CCC(=O)O)C(=O)N[C@@H](CCCCN)C(=O)N[C@@H](CCC(=O)O)C(=O)N[C@@H](CCCCN)C(=O)N1C(=O)[C@@H](C)NC(=O)[C@H](CCC(N)=O)NC(=O)[C@@H](N)CCC(=O)NCCCC[C@H]1C(=O)N[C@H](CC(N)=O)C(=O)N[C@H](CC(N)=O)C(=O)N[C@H](CCCN=C(N)N)C(=O)N[C@H](CC(C)C)C(=O)N[C@H](CC(C)C)C(=O)N[C@H](CC(C)C)C(=O)N[C@H](CC(=O)O)C(=O)N[C@@H](C(=O)N[C@@H](C(N)=O)[C@H](C)CC)[C@H](C)O)[C@@H](C)CC)[C@@H](C)CC |  |  | 5.73 |
| CCCC[C@H](NC(=O)[C@H](CCCN=C(N)N)NC(=O)[C@H](CC(C)C)NC(=O)[C@H](CC(C)C)NC(=O)[C@H](CCC(=O)O)NC(=O)[C@H](CC(C)C)NC(=O)[C@H](CC(C)C)NC(=O)[C@H](CC(C)C)NC(=O)[C@H](CC(=O)O)NC(=O)[C@@H](NC(=O)[C@H](CO)NC(=O)[C@@H](NC(=O)[C@@H]1CCCN1C(=O)[C@@H]1CCCN1C(=O)CNC(=O)[C@H](CCC(=O)O)NC(=O)[C@@H]1CCCN1)[C@@H](C)CC)[C@@H](C)CC)C(=O)N[C@@H](CCCC)C(=O)N[C@H](C(=O)N[C@@H](CCC(=O)O)C(=O)N[C@H](C(=O)N[C@@H](CCC(=O)O)C(=O)N[C@@H](CCCCN)C(=O)N[C@@H](CCC(N)=O)C(=O)N[C@@H](CCC(=O)O)C(=O)N[C@@H](CCCCN)C(=O)N[C@@H](CCC(=O)O)C(=O)N[C@@H](CCCCN)C(=O)N[C@H](CCC(=O)O)C(=O)N[C@H](CCC(N)=O)C(=O)N[C@H](C)C(=O)N[C@H](CCCCN)C(=O)N[C@H](CC(N)=O)C(=O)N[C@H](CC(N)=O)C(=O)N[C@H](CCCN=C(N)N)C(=O)N[C@H](CC(C)C)C(=O)N[C@H](CC(C)C)C(=O)N[C@H](CC(C)C)C(=O)N[C@H](CC(=O)O)C(=O)N[C@@H](C(=O)N[C@@H](C(N)=O)[C@H](C)CC)[C@H](C)O)[C@@H](C)CC)[C@@H](C)CC | 0.53 and 0.54 |  |  |
